The source made the active and inactive calls. The rule behind the calls is not given here.
Experiments:
[1] = molecular target: Human immunodeficiency virus type 1 reverse transcriptase (Human immunodeficiency virus 1, UniProt Q72547); assay: Inhibition of HIV1 reverse transcriptase
[2] = tested on: Human immunodeficiency virus 1; assay: Antiviral activity against HIV1 with RT Y181C mutation; format: functional, organism-based
In short: (§1)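 Cytoprotection assay in CEM-SS cells infected with HIV-1 strains engineered to carry the NNRTI-resistance RT mutation (K103N or Y181C). Activity is expressed as the EC50 for protection of the cells from virus-induced cytopathic effect.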

[3] = tested on: Human immunodeficiency virus 1; assay: Antiviral activity against HIV1 with RT K103N mutation; format: functional, organism-based; in short: as §1
[4] = tested on: Human immunodeficiency virus 1; assay: Antiviral activity against HIV1 3B in human MT4 cells by MTT assay; conditions: for EC50: Human immunodeficiency virus 1, 3B
[5] = Cytotoxicity against human MT4 cells by MTT assay; format: cell-based
[6] = Metabolic stability in rat plasma; format: ADME, cell-free
In short: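 Compounds were incubated in reconstituted rat plasma (two lots, checked with a control compound), with 1,1-diphenylethylene as internal standard. Aliquot supernatants were analysed by HPLC with UV detection. Half-lives came from regression fits of concentration versus time and were averaged over at least two replicates.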

[7] = Cytotoxicity against human CEM-SS cells by MTT assay; format: cell-based
[8] = tested on: Human immunodeficiency virus 2; assay: Antiviral activity against HIV2 ROD in human MT4 cells by MTT assay
[9] = tested on: Human immunodeficiency virus 1; assay: Antiviral activity against HIV1 RF in human CEM-SS cells by XTT assay; format: functional, organism-based; conditions: for EC50: Human immunodeficiency virus 1, RF

Compound	IC50 [1] [µM]	EC50 [2] [µM]	EC50 [3] [µM]	EC50 [4] [nM]	CC50 [5] [µM]	half-life [6] [min]	CC50 [7] [µM]	Activity [8]	EC50 [9] [nM]	Activity [4]	Activity [9]
COc1c(C)cc(C(=CCCCc2nnc(C)o2)c2cc(C)c(OC)c(C(=O)SC)c2)cc1C(=O)SC	6.7	> 100	> 50	1300	4.4	76	5.3	inactive	2200	–	–
COC(=O)c1cc(/C(=C\CCc2nnc(C)o2)c2cccc(C#N)c2)cc(C)c1OC	29	> 100	> 50	–	8.1	114	4.5	inactive	–	inactive	inactive
COc1c(C)cc(/C(=C\CCCc2nnc(C)o2)c2ccc(C#N)cc2)cc1C(=O)SC	3.2	> 100	2.3	360	36	45	8.9	inactive	600	–	–
